The text below walks through data of publication PMC2858377 (Nature structural & molecular biology, 2009).

“Also recorded” adds a separate entry of the source.

What is called Kd is the equilibrium constant for the complex coming apart.

Data set [1] has as its system nuclear/cytoplasmic distribution of KSRP in HIRc-B cells. Nature of the data set: KSRP sub-cellular localization, HIRc-B cells. The class given is cell-based. To be noted: insulin 10^−6 M, 1h; nuclear and cytoplasmic extracts.
The test system of data set [2] is cellular distribution of AUF1 and hnRNPA1 in HIRc-B cells. In words: AUF1 and hnRNPA1 cellular distribution, HIRc-B cells. The class given is cell-based. The settings on record: insulin 10^−6 M, 1h.
For data set [3], the target named is T1, 14-3-3ζ (Homo sapiens, UniProt P63104).
T1 sequence (P63104 1-245): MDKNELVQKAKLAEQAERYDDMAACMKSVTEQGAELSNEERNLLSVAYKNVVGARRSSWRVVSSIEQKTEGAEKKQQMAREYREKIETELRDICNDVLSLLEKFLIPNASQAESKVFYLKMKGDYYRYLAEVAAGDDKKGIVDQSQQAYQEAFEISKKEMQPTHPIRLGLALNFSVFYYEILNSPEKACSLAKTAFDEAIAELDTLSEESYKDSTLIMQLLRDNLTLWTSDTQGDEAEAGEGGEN
Nature of the data set: Isothermal titration calorimetry of KH1-derived peptides with 14-3-3ζ. The class given is binding. To be noted: ITC, 200 μM 14-3-3ζ, 2 mM peptide, 30°C. An outline of the steps: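 14-3-3ζ was dialysed into 10 mM Tris pH 7.4, 50 mM NaCl, 1 mM TCEP. It was titrated with phosphorylated or unphosphorylated KH1-derived peptide dissolved in the dialysis buffer, in a VP-ITC microcalorimeter. Concentrations given are 200 μM protein and 2 mM peptide; all runs were at 30 °C.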

Data set [4] concerns the target T1, 14-3-3ζ. Nature of the data set: SOFAST 15N-1H HMQC NMR titration of 14-3-3 into 15N-labelled KH1 / phospho-KH1. It is filed as binding. The settings on record: 15 μM KH1 or phospho-KH1, KH:14-3-3 1:2 ratio. An outline of the steps: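 15N-labelled KH1 or AKT1-phosphorylated KH1 in 10 mM Tris-HCl pH 7.4, 50 mM NaCl, 1 mM TCEP was mixed with 14-3-3ζ at a 1:2 ratio. SOFAST 15N-HMQC spectra were superimposed on free-domain spectra to track resonance broadening. For competition, the phosphorylated KH1 peptide was added to the phospho-KH1–14-3-3 complex at a 1:2:10 ratio.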

Data set [5] concerns AU-rich RNA targets. Nature of the data set: KH domain–RNA binding by 15N-HSQC NMR titration. The method in brief: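 Chemically synthesised RNA hexamers, used without further purification, were titrated into the 15N-labelled KH domain sample. 15N-HSQC spectra were acquired across the titration, with the protein in Tris-HCl pH 7.4/NaCl/TCEP buffer at 27°C.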
The subject of data set [6] is AKT1. Nature of the data set: In vitro phosphorylation by AKT kinase. The class given is biochemical. To be noted: 100 μM KH1, 1 μg recombinant active AKT1, 37°C, 48 hours.
Data set [7] can be described thus: Folding state by NMR. It is filed as physicochemical. To be noted: for folding state (in words): SOFAST 15N-1H HMQC, 10 mM Tris-HCl pH 7.4, 50 mM NaCl, 1 mM TCEP. An outline of the steps:
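KH1 (residues 130–218) was phosphorylated with active AKT1 and separated from unphosphorylated protein by gel filtration, with identity confirmed by mass spectrometry. Samples were exchanged into 10 mM Tris-HCl pH 7.4, 50 mM NaCl, 1 mM TCEP and examined by 15N-HSQC / SOFAST HMQC. Phospho-KH1 was then dephosphorylated with 100 U λ phosphatase (60 min, 37 °C), re-purified and re-examined. Heat-inactivated AKT1 and S193A mutant served as controls.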

Data set [8] is described as follows: CD spectroscopy / thermal unfolding. The class given is physicochemical.
Data set [9] concerns KSRP KH2. Nature of the data set: KH1–KH2 inter-domain interaction by 15N-HSQC NMR. The settings on record: 15N-HSQC of KH1_143–218, KH2_233-305 and KH12_143–305. It is filed as binding, human.

With “insulin: insulin treatment induces AKT activation in HIRc-B cells”, the KSRP localization result in [1] is on record as “AKT activation promotes nuclear localization of KSRP”. For the same molecule, in [2], the “effect on AUF1 and hnRNPA1 distribution” value was “did not affect the cellular distribution of the ribo-nucleoproteins AUF1 and hnRNPA1”.

With “non phosphorylated peptide: KH1-derived non-phosphorylated peptide used in ITC (YGLPERSVSLTGAPES)”, the “binding to 14-3-3ζ (in words)” value in [3] is “no binding is observed”.

B1: KH1: first KH domain of human KSRP (Ile130–Gly218) (protein)
chain: ISSQLGPIHPPPRTSMTEEYRVPDGMVGLIIGRGGEQINKIQQDSGCKVQISPDSGGLPERSVSLTGAPESVQKAKMMLDDIVSRGRGG
modifications: 15N-labelled
In the case of B1, the “interaction with 14-3-3 (change in spectrum)” value in data set [4] is reported as “the two proteins are not interacting; also recorded: No appreciable change is observed in the spectrum of the domain”; in [4] (listed as Non-phosphorylated KH1) it was “not recognized by 14-3-3”. The “affinity for AU-rich sequences (in words)” value in [5] (compared with the other KH domains) is reported as “affinity substantially lower than that of the other KH domains”. Also, in data set [5] (read-out: Kd for AU-rich RNA, 5′-UAUUUA-3′ and 5′-UAUUAU-3′ RNAs, 25 μM 15N-labeled KH domain, 10 mM Tris-HCl pH 7.4, 100 mM NaCl, 1 mM TCEP, 27°C, too low to be accurately measured), the Kd is above 1000 µM. The phosphorylation efficiency in data set [6] is given as ~ 90%. Moreover, in [7], the “folding state (in words)” value is “folded”. For the same molecule, the “fraction of unfolded protein” value in data set [8] (37°C) is reported as ~ 16%. Moreover, the “interaction of KH1 with KH2 (in words)” value in data set [9] is “KH1 and KH2 do not interact in a stable and specific way”.

B2: phospho-KH1: KSRP KH1 phosphorylated by AKT kinase at Ser193 (protein)
chain: ISSQLGPIHPPPRTSMTEEYRVPDGMVGLIIGRGGEQINKIQQDSGCKVQISPDSGGLPERSVSLTGAPESVQKAKMMLDDIVSRGRGG
modifications: phosphoserine at 193; 15N-labelled
Turning to B2, the “interaction with 14-3-3 (change in spectrum)” value is “Selected resonances broaden substantially; also recorded: interacts with the protein” in [4] and “strong selective decrease in the intensity of the NMR signal of a small number of resonances” in [4] (listed as phosphorylated KH1). In addition, the results for the “folding state (in words)” value in data set [7] and in data set [7] (listed as phosphorylated protein) were “unfolded” and “essentially unfolded”, respectively. Besides, the “folding after de-phosphorylation (in words)” value in [7] (SOFAST HMQC after λ protein phosphatase, 100 Units, 60 minutes, 37 °C) is “removal of the phosphate group leads to complete refolding of the protein”. For the same molecule, in data set [8] (CD at 20, 40, 60, 80 and 95 °C), the “effect of temperature on CD spectrum” value was “The spectrum of the protein does not change with temperature; also recorded: The spectra do not change substantially at increasing temperatures”. Moreover, the “apparent percentage of unfolded peptidic chain” value in data set [8] (CD, 20 °C, range expected for fully unfolded proteins 69.8-89.9 %) came to 79.9%.
